Measured values taken from publication PMC8157486 (Chemical Science, 2020).
“Also recorded” adds a separate entry of the source. Bridge positions count the residues as written; N and C are the ends. Square brackets hold non-standard residues; d marks the D form. Triazole bridges read from a SMILES are 1,4-linked. Peptide text beside a SMILES is read from it. * marks the point of attachment. Biotin = O=C1N[C@H]2[C@H](CS[C@H]2CCCCC(=O)*)N1; Lys(N3) = [N-]=[N+]=NCCCC[C@H](N)C(=O)O; PEG5 = NCCOCCOCCOCCOCCOCCC(=O)O; Pra = C#CC[C@H](N)C(=O)O

Assays:
[1] = molecular target: T1, full-length recombinant MrkA protein (Klebsiella pneumoniae, UniProt P12267); assay: Sandwich ELISA: immobilised biotinylated PCC captures full-length MrkA; format: binding
T1 sequence (P12267 23-202): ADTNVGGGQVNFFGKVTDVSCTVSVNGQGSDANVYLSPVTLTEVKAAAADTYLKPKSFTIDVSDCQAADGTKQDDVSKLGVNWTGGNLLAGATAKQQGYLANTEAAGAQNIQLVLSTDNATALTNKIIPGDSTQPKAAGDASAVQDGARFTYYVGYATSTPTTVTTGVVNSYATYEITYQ
Outline: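 NeutrAvidin-coated wells were loaded with 2 μM biotinylated PCC (2 h, room temperature), then blocked overnight in 5% milk at 4 °C. Recombinant MrkA (N-terminal 6xHis-SUMO tag) was titrated for 1 h, followed by rabbit anti-His pAb (1:5000, 1 h) and anti-rabbit HRP (1:2000, 1 h). Peroxidase substrate developed for 1–40 min and was quenched with 1 M H2SO4.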

[2] = system: MrkA-producing multidrug-resistant K. pneumoniae (strains BAA 1705 & 2146); assay: Whole-cell ELISA, biotinylated PCC binding; format: cell-based, Klebsiella pneumoniae; conditions: Fig. 5C; for binding selectivity towards MrkA-expressing K. pneumoniae cells versus non-target bacteria: whole-cell ELISA versus E. coli and S. Typhimurium; for whole-cell ELISA signal (SAv-HRP, 450 nm): biotinylated PCC at 5 μM
Outline: (§1)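 10^8 bacteria per test, from overnight cultures at 37 °C with shaking in G-CAA (promotes MrkA) or LB medium. Blocked in PBS-1% BSA (1 h, 37 °C), then incubated with biotinylated PCC in PBS-BSA (1 h, 37 °C). Washed thrice, then streptavidin-HRP (1:1000, 1 h, 37 °C). Developed with TMB, quenched with 2 N H2SO4, absorbance read at 450 nm.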

[3] = system: Escherichia coli (E. coli); assay: Whole-cell ELISA, biotinylated PCC binding; format: cell-based; conditions: biotinylated PCC at 5 μM; does not express MrkA; Fig. 5C
Outline: as §1

[4] = system: K. pneumoniae cells (strain BAA 1705); assay: Whole-cell ELISA on cells cultured in G-CAA media or LB; format: cell-based, Klebsiella pneumoniae; conditions: biotinylated PCC at 50 μM; Fig. S7B
[5] = system: Salmonella enterica serovar Typhimurium (S. Typhimurium); assay: Whole-cell ELISA, biotinylated PCC binding; format: cell-based; conditions: biotinylated PCC at 5 μM; does not express MrkA; Fig. 5C
Outline: as §1

[6] = system: MrkA-knockout KPPR1 cells; assay: Whole-cell ELISA, biotinylated PCC binding; format: cell-based, Klebsiella pneumoniae; conditions: mrkA (with mrkB and mrkC) knocked out
Outline: as §1

[7] = system: wild type MrkA-expressing KPPR1 cells (ATCC 43816); assay: Whole-cell ELISA, biotinylated PCC binding; format: cell-based, Klebsiella pneumoniae; conditions: biotinylated PCC at 5 μM down to 5 nM; cells cultured in G-CAA media; 1 h 37 °C
Outline: as §1

[8] = system: K. pneumoniae cells (strain BAA 2146); assay: Flow cytometry antibody recruitment; format: cell-based, Klebsiella pneumoniae; conditions: >18 000 single cells
Outline: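 Cells grown overnight in G-CAA medium, washed, and incubated with DNP-conjugated PCC. After a wash they were stained with Alexafluor488-labelled anti-DNP antibody, washed, resuspended in PBS and held 2 d at 4 °C. Cytometer calibrated with 3.5 μm fluorescent beads. Excitation 488 nm, emission 530 nm. Gated on single cells, with an unstained FMO control setting the DNP+ gate.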

[9] = system: K. pneumoniae cells (strain BAA 1705); assay: Gentamicin protection assay: phagocytosis and opsonophagocytic killing; format: cell-based, Klebsiella pneumoniae; conditions: for colony counts at 1 h (phagocytosis), control treatments: AR-PCC only (5 μM, no anti-DNP) or anti-DNP antibody only, triplicate
Outline: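 Bacteria opsonized with DNP-PCC (5 μM, PBS-1% BSA, 1 h, 37 °C), then anti-DNP (1:1000, 1 h, 37 °C). They infected immortalised mouse BMDMs (RPMI, 10% serum) at MOI 50 for 0.5 h at 37 °C. After washing, gentamicin 100 μg ml−1 was added. At 1 h and 24 h, macrophages were lysed in 0.2% Triton X-100 and CFU plated on LB agar. Triplicate.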

## 2: L-to-A substitution analogue of cy(LLFFF) (ALFFF; macrocycle closed by azidolysine-propargylglycine cyclization; N-terminal Biotin-peg group) [Compound 2]
[1]; full-length MrkA, N-terminal Biotin-peg PCCs, Fig. 4A
  MrkA binding (ELISA signal) compared to unmodified cy(LLFFF), alanine scan: Modestly lower binding

## 17: cy(LLFFF) with a hexa-arginine tag (RRRRRRLLFFF; LLFFF closed into a macrocycle by azidolysine-propargylglycine cyclization; N-terminal Biotin-peg group) [Compound 17]
[1]; MrkA protein at 250 nM in solutions of 10 and 100% mouse sera, Fig. 4B inset, listed as cy(LLFFF)+R6
  binding of MrkA protein in mouse sera: bound MrkA protein in solutions of 10 and 100% mouse sera, albeit at lower levels versus in 0% serum; also recorded: binds MrkA protein in the context of sera
[2]
  binding selectivity towards MrkA-expressing K. pneumoniae cells versus non-target bacteria: similarly high selectivity

## CC(C)C[C@@H]1NC(=O)[C@@H](NC(=O)CCOCCOCCOCCOCCOCCNC(=O)CCCC[C@@H]2SC[C@@H]3NC(=O)N[C@@H]32)Cc2cn(nn2)CCCC[C@@H](C(N)=O)NC(=O)[C@H](Cc2ccccc2)NC(=O)[C@H](Cc2ccccc2)NC(=O)[C@H](Cc2ccccc2)NC(=O)[C@H](CC(C)C)NC1=O [cy(LLFFF)] ({Biotin-PEG5}-[Pra]LLFFF[Lys(N3)]-NH2; triazole 1-7)
[3]
  whole-cell ELISA signal (SAv-HRP, 450 nm): only weak signals
[2]
  whole-cell ELISA signal (SAv-HRP, 450 nm): strong signals
  binding selectivity towards MrkA-expressing K. pneumoniae cells versus non-target bacteria: excellent binding selectivity
[4]
  whole-cell ELISA binding, G-CAA versus LB culture: bound K. pneumoniae cells regardless of MrkA-expression level
[5]
  whole-cell ELISA signal (SAv-HRP, 450 nm): only weak signals
[6]
  whole-cell ELISA signal (SAv-HRP, 450 nm): ELISA intensities comparable to baseline
[7]
  whole-cell ELISA signal (SAv-HRP, 450 nm): strong signals

## cy(HNGPT)-DNP (sidechain bridge or staple)
[8]; control AR-PCC at 50 μM plus anti-DNP, predominantly
  fluorescence intensity (Alexafluor 488 anti-DNP), flow cytometry: < 1.0 × 10^1

## cy(LLFFA) (sidechain bridge or staple)
[3]
  whole-cell ELISA signal (SAv-HRP, 450 nm): low signals
[2]
  whole-cell ELISA signal (SAv-HRP, 450 nm): low signals
[4]
  whole-cell ELISA binding, G-CAA versus LB culture: bound K. pneumoniae cells regardless of MrkA-expression level
[5]
  whole-cell ELISA signal (SAv-HRP, 450 nm): low signals
[6]
  whole-cell ELISA signal (SAv-HRP, 450 nm): ELISA intensities comparable to baseline
[7]
  whole-cell ELISA signal (SAv-HRP, 450 nm): much lower intensities

## cy(LLFFA)-DNP (sidechain bridge or staple)
[9]
  colony counts at 1 h (phagocytosis), control treatments: None of these treatments elicited phagocytosis above the basal level

## cy(LLFFF)+R6-DNP (sidechain bridge or staple)
[9]
  colony counts at 1 h (phagocytosis), control treatments: None of these treatments elicited phagocytosis above the basal level

## cy(LLFFF)-DNP (sidechain bridge or staple)
[8]; AR-PCC at 1 or 5 μM plus secondary antibody
  fluorescence (Alexafluor 488 anti-DNP), flow cytometry, versus controls: much higher fluorescence
[9]; 24 h of incubation, AR-PCC 5 μM plus anti-DNP
  colony counts at 24 h (opsonophagocytic killing): little to no cell counts
[9]
  colony counts at 1 h (phagocytosis), control treatments: None of these treatments elicited phagocytosis above the basal level
